Assay results: ChEMBL document CHEMBL3525897, “Metabolism and quantification of [(18)F]DPA-714, a new TSPO positron emission tomography radioligand” (Drug Metab Dispos, 2013)

Assays:
Liver microsome [1] = assay: Drug level in Sprague-Dawley rat liver microsomes treated with DPA-714 after 15 to 60 mins by LC-MS/MS analysis
[2] = Retention time of the compound by LC-MS analysis; type: physicochemical
Method in brief: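 Separation of DPA-714 and its metabolites by LC-MS on reverse-phase Atlantis C18 column (2.1x150 mm) with electrospray ionization.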

[3] = Drug metabolism in baboon liver microsomes assessed as N,N-diethyl-2-(2-(4-(2-fluoroethoxy)phenyl)-7-(hydroxymethyl)-5-methylpyrazolo[1,5-a]pyrimidin-3-yl)acetamide level after 15 to 60 mins by LC-MS/MS analysis; type: ADME; conditions: papio anubis
Method in brief: (§1)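 Liver microsomes (rat, baboon, or pooled human from 10 donors), 1 mg protein/mL, with DPA-714 100 µM in 0.1 M potassium phosphate, pH 7.4. Preincubated 2 min at 37°C, then started with NADPH-generating system. Run 15, 30 and 60 min; rates from 30 min. Stopped with acetonitrile, filtered, analysed by LC-MS-MS. Rates in nmol/mg/min; mean ± sd of 5 duplicate experiments.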

Liver microsome [4] = assay: Drug metabolism in Sprague-Dawley rat liver microsomes assessed as N,N-diethyl-2-(2-(4-(2-fluoroethoxy)phenyl)-6-hydroxy-5,7-dimethylpyrazolo[1,5-a]pyrimidin-3-yl)acetamide level after 15 to 60 mins by LC-MS/MS analysis; type: ADME
Method in brief: as §1

Liver microsome [5] = assay: Drug metabolism in Sprague-Dawley rat liver microsomes assessed as N,N-diethyl-2-(2-(4-(2-fluoroethoxy)phenyl)-7-(hydroxymethyl)-5-methylpyrazolo[1,5-a]pyrimidin-3-yl)acetamide level after 15 to 60 mins by LC-MS/MS analysis; type: ADME
Method in brief: as §1

Liver microsome [6] = assay: Drug metabolism in Sprague-Dawley rat liver microsomes assessed as N,N-diethyl-2-(2-(4-(2-fluoroethoxy)phenyl)-5,7-bis(hydroxymethyl)pyrazolo[1,5-a]pyrimidin-3-yl)acetamide level after 15 to 60 mins by LC-MS/MS analysis; type: ADME
Method in brief: as §1

Liver microsome [7] = assay: Drug metabolism in human liver microsomes assessed as N-ethyl-2-(2-(4-(2-fluoroethoxy)phenyl)-5,7-dimethylpyrazolo[1,5-a]pyrimidin-3-yl)acetamide level after 15 to 60 mins by LC-MS/MS analysis; type: ADME
Method in brief: as §1

Liver microsome [8] = assay: Drug metabolism in human liver microsomes assessed as N,N-diethyl-2-(2-(4-(2-fluoroethoxy)phenyl)-7-(hydroxymethyl)-5-methylpyrazolo[1,5-a]pyrimidin-3-yl)acetamide level after 15 to 60 mins by LC-MS/MS analysis; type: ADME
Method in brief: as §1

[9] = Drug metabolism in baboon liver microsomes assessed as N,N-diethyl-2-(2-(4-hydroxyphenyl)-5,7-dimethylpyrazolo[1,5-a]pyrimidin-3-yl)acetamide level after 15 to 60 mins by LC-MS/MS analysis; type: ADME; conditions: papio anubis
Method in brief: as §1

Liver microsome [10] = assay: Drug metabolism in Sprague-Dawley rat liver microsomes assessed as N,N-diethyl-2-(2-(4-hydroxyphenyl)-5,7-dimethylpyrazolo[1,5-a]pyrimidin-3-yl)acetamide level after 15 to 60 mins by LC-MS/MS analysis; type: ADME
Method in brief: as §1

Liver microsome [11] = assay: Drug metabolism in Sprague-Dawley rat liver microsomes assessed as N,N-diethyl-2-(2-(4-(2-fluoroethoxy)phenyl)-5-(hydroxymethyl)-7-methylpyrazolo[1,5-a]pyrimidin-3-yl)acetamide level after 15 to 60 mins by LC-MS/MS analysis; type: ADME
Method in brief: as §1

Liver microsome [12] = assay: Drug metabolism in Sprague-Dawley rat liver microsomes assessed as N-ethyl-2-(2-(4-(2-fluoroethoxy)phenyl)-5,7-dimethylpyrazolo[1,5-a]pyrimidin-3-yl)acetamide level after 15 to 60 mins by LC-MS/MS analysis; type: ADME
Method in brief: as §1

Liver microsome [13] = assay: Drug metabolism in Sprague-Dawley rat liver microsomes assessed as N-ethyl-2-(2-(4-(2-fluoroethoxy)phenyl)-5-(hydroxymethyl)-7-methylpyrazolo[1,5-a]pyrimidin-3-yl)acetamide level after 15 to 60 mins by LC-MS/MS analysis; type: ADME
Method in brief: as §1

Which Drug metabolism (Liver microsome [1]) does the source give for `CCN(CC)C(=O)Cc1c(-c2ccc(O)cc2)nn2c(C)cc(C)nc12` here?
The Drug metabolism was “metabolite_detected”.

And the Retention_time [2]?
Its Retention_time is 15.05 min.

Which Drug metabolism (Liver microsome [1]) does the source give for `CCN(CC)C(=O)Cc1c(-c2ccc(OCCF)cc2)nn2c(CO)cc(CO)nc12` here?
The Drug metabolism was “metabolite_detected”.

And the Retention_time [2]?
The Retention_time was 14.28 min.

For `CCNC(=O)Cc1c(-c2ccc(OCCF)cc2)nn2c(C)cc(C)nc12`, which Drug metabolism (Liver microsome [1]) is on record?
Its Drug metabolism is “metabolite_detected”.

What about the Retention_time [2] of the same compound?
Its Retention_time is 16.1 min.

For `CCN(CC)C(=O)Cc1c(-c2ccc(OCCF)cc2)nn2c(CO)cc(C)nc12`, which Drug metabolism (Liver microsome [1]) is on record?
Its Drug metabolism is “metabolite_detected”.

What about the Retention_time [2] of the same compound?
Its Retention_time is 15.85 min.

Which Drug metabolism [3] does the source give for `CCN(CC)C(=O)Cc1c(-c2ccc(OCCF)cc2)nn2c(C)cc(C)nc12` [DPA-714] here?
Its Drug metabolism is 0.46 nmol/mg/min.

And the Drug metabolism (Liver microsome [4])?
The Drug metabolism was “metabolite_detected”.

And the Drug metabolism (Liver microsome [5])?
The Drug metabolism was “metabolite_detected”.

What about the Drug metabolism (Liver microsome [6]) of the same compound?
Its Drug metabolism is “metabolite_detected”.

What about the Drug metabolism (Liver microsome [7]) of the same compound?
The Drug metabolism was 0.45 nmol/mg/min.

And the Drug metabolism (Liver microsome [8])?
The Drug metabolism was 0.57 nmol/mg/min.

And the Drug metabolism [9]?
The Drug metabolism was 0.64 nmol/mg/min.

What about the Drug metabolism (Liver microsome [10]) of the same compound?
The Drug metabolism was “metabolite_detected”.

And the Drug metabolism (Liver microsome [11])?
Its Drug metabolism is 0.89 nmol/mg/min.

What about the Drug metabolism (Liver microsome [12]) of the same compound?
The Drug metabolism was 0.82 nmol/mg/min.

And the Drug metabolism (Liver microsome [13])?
The Drug metabolism was “metabolite_detected”.
